{
  "source": "ChEMBL document CHEMBL3352181",
  "about": "“Novel phenyl and pyridyl substituted derivatives of isoindolines: Synthesis, antitumor activity and DNA binding features” (Eur J Med Chem, 2014)",
  "key": {"BJ": {"tested_on": "BJ", "experiment": "Antiproliferative activity against human BJ cells assessed as inhibition of cell proliferation after 72 hrs by MTT assay", "format": "cell-based", "conditions": "72 h", "method_in_brief": "(§1)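 Cells grown as monolayers in DMEM with 10% FBS, 2 mM L-glutamine, penicillin/streptomycin, 37 °C, 5% CO2. Seeded at 5000/well on day 0. Compounds added after 24 h as five serial dilutions (0,01 to 100 µM), DMSO ≤0.1%, then 72 h. MTT read-out converted to percentage growth. IC50 by linear regression; quadruplicates in three experiments.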"}, "HepG2 [1]": {"tested_on": "HepG2", "experiment": "Induction of cell cycle arrest on human HepG2 cells assessed as accumulation at S phase at 20 uM after 24 hrs by propidium iodide staining based flow cytometry (reference value: 17.0 +/- 2.9%)", "format": "functional"}, "HeLa": {"tested_on": "HeLa", "experiment": "Antiproliferative activity against human HeLa cells assessed as inhibition of cell proliferation after 72 hrs by MTT assay", "format": "functional, cell-based", "method_in_brief": "as §1"}, "HepG2 [2]": {"tested_on": "HepG2", "experiment": "Induction of cell cycle arrest on human HepG2 cells assessed as accumulation at S phase at 50 uM after 24 hrs by propidium iodide staining based flow cytometry (reference value: 17.0 +/- 2.9%)", "format": "functional", "method_in_brief": "(§2)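 HepG2 or SW620 cells were seeded at 25000 per well. After 24 h they were treated, then harvested 24 or 48 h later. Attached cells were trypsinized, pooled with floating cells, PBS-washed and fixed in 70% ethanol. Cells were stained with PI 1 µg/mL plus RNase A 0.2 µg/mL, and 10 000 events were acquired by flow cytometry. Phase percentages come from DNA histograms, in duplicate, with ANOVA at p < 0.05.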"}, "HepG2 [3]": {"tested_on": "HepG2", "experiment": "Induction of cell cycle arrest on human HepG2 cells assessed as accumulation at G2/M phase at 20 uM after 48 hrs by propidium iodide staining based flow cytometry (reference value: 28.0 +/- 13.8%)", "format": "functional"}, "HepG2 [4]": {"tested_on": "HepG2", "experiment": "Induction of cell cycle arrest on human HepG2 cells assessed as accumulation at G1 phase at 50 uM after 24 hrs by propidium iodide staining based flow cytometry (reference value: 66.5 +/- 1.4%)", "format": "functional"}, "HepG2 [5]": {"tested_on": "HepG2", "experiment": "Induction of cell cycle arrest on human HepG2 cells assessed as accumulation at G2/M phase at 50 uM after 24 hrs by propidium iodide staining based flow cytometry (reference value: 16.5 +/- 1.6%)", "format": "functional"}, "HepG2 [6]": {"tested_on": "HepG2", "experiment": "Induction of cell cycle arrest on human HepG2 cells assessed as accumulation at S phase at 50 uM after 48 hrs by propidium iodide staining based flow cytometry (reference value: 9.3 +/- 13.2%)", "format": "functional", "method_in_brief": "as §2"}, "SW-620": {"tested_on": "SW-620", "experiment": "(§3) Antiproliferative activity against human SW620 cells assessed as inhibition of cell proliferation after 72 hrs by MTT assay", "format": "functional, cell-based", "method_in_brief": "as §1"}, "[7]": {"experiment": "as §3", "format": "functional, cell-based, SW-620", "conditions": "Homo sapiens, SW-620, 72 h", "method_in_brief": "as §1"}, "HepG2 [8]": {"tested_on": "HepG2", "experiment": "Induction of cell cycle arrest on human HepG2 cells assessed as accumulation at G2/M phase at 20 uM after 24 hrs by propidium iodide staining based flow cytometry (reference value: 16.5 +/- 1.6%)", "format": "functional"}, "Hep G2 (human) [9]": {"tested_on": "Hep G2 (human)", "experiment": "Induction of apoptosis in human HepG2 cells assessed as induction of apoptotic bodies at 50 uM after 24 hrs by Annexin V-Fluos staining based fluorescent microscopy"}, "Hep G2 (human) [10]": {"tested_on": "Hep G2 (human)", "experiment": "Induction of apoptosis in human HepG2 cells assessed as induction of cytoplasmic shrinkage at 50 uM after 24 hrs by Annexin V-Fluos staining based fluorescent microscopy"}, "HepG2 [11]": {"tested_on": "HepG2", "experiment": "Induction of cell cycle arrest on human HepG2 cells assessed as accumulation at subG1 phase at 20 uM after 48 hrs by propidium iodide staining based flow cytometry (reference value: 1.7 +/- 0.5%)", "format": "functional", "method_in_brief": "as §2"}, "HepG2 [12]": {"tested_on": "HepG2", "experiment": "Induction of cell cycle arrest on human HepG2 cells assessed as accumulation at G1 phase at 50 uM after 48 hrs by propidium iodide staining based flow cytometry (reference value: 62.7 +/- 0.5%)", "format": "functional"}, "HepG2 [13]": {"tested_on": "HepG2", "experiment": "Induction of cell cycle arrest on human HepG2 cells assessed as accumulation at subG1 phase at 50 uM after 24 hrs by propidium iodide staining based flow cytometry (reference value: 2.9 +/- 1.1%)", "format": "functional", "method_in_brief": "as §2"}, "HepG2 [14]": {"tested_on": "HepG2", "experiment": "Induction of cell cycle arrest on human HepG2 cells assessed as accumulation at subG1 phase at 50 uM after 48 hrs by propidium iodide staining based flow cytometry (reference value: 1.7 +/- 0.5%)", "format": "functional", "method_in_brief": "as §2"}, "HepG2 [15]": {"tested_on": "HepG2", "experiment": "Induction of cell cycle arrest on human HepG2 cells assessed as accumulation at G1 phase at 20 uM after 24 hrs by propidium iodide staining based flow cytometry (reference value: 66.5 +/- 1.4%)", "format": "functional"}, "MCF7": {"tested_on": "MCF7", "experiment": "Antiproliferative activity against human MCF7 cells assessed as inhibition of cell proliferation after 72 hrs by MTT assay", "format": "functional, cell-based", "method_in_brief": "as §1"}, "HepG2 [16]": {"tested_on": "HepG2", "experiment": "Induction of cell cycle arrest on human HepG2 cells assessed as accumulation at S phase at 20 uM after 48 hrs by propidium iodide staining based flow cytometry (reference value: 9.3 +/- 13.2%)", "format": "functional", "method_in_brief": "as §2"}, "HepG2 [17]": {"tested_on": "HepG2", "experiment": "Induction of cell cycle arrest on human HepG2 cells assessed as accumulation at G2/M phase at 50 uM after 48 hrs by propidium iodide staining based flow cytometry (reference value: 28.0 +/- 13.8%)", "format": "functional"}, "HepG2 [18]": {"tested_on": "HepG2", "experiment": "Antiproliferative activity against human HepG2 cells assessed as inhibition of cell proliferation after 72 hrs by MTT assay", "format": "functional, cell-based", "method_in_brief": "as §1"}, "HepG2 [19]": {"tested_on": "HepG2", "experiment": "Induction of cell cycle arrest on human HepG2 cells assessed as accumulation at subG1 phase at 20 uM after 24 hrs by propidium iodide staining based flow cytometry (reference value: 2.9 +/- 1.1%)", "format": "functional", "method_in_brief": "as §2"}, "HepG2 [20]": {"tested_on": "HepG2", "experiment": "Induction of cell cycle arrest on human HepG2 cells assessed as accumulation at G1 phase at 20 uM after 48 hrs by propidium iodide staining based flow cytometry (reference value: 62.7 +/- 0.5%)", "format": "functional"}},
  "note": "pIC50: −log10 of the molar value. The source made the active and inactive calls. The rule behind the calls is not given here.",
  "data": [
    {"smiles": "N#Cc1ccc(/N=C2\\c3ccccc3CN2c2ccc(C#N)cn2)nc1", "values": [
      {"measurement": "pIC50", "setting": "BJ; Homo sapiens, BJ", "result": 4.20},
      {"measurement": "inhibition (INH)", "setting": "BJ; human, bj", "result": "Dose-dependent effect"},
      {"measurement": "Activity", "setting": "HepG2 [1]", "result": 21.5, "unit": "%"},
      {"measurement": "inhibition", "setting": "HeLa", "result": "Dose-dependent effect"},
      {"measurement": "pIC50", "setting": "HeLa; Homo sapiens, HeLa, 72 h", "result": 5.06},
      {"measurement": "Activity", "setting": "HepG2 [2]", "result": 26.4, "unit": "%"},
      {"measurement": "Activity", "setting": "HepG2 [3]", "result": 19.5, "unit": "%"},
      {"measurement": "Activity", "setting": "HepG2 [4]", "result": 57.4, "unit": "%"},
      {"measurement": "Activity", "setting": "HepG2 [5]", "result": 16.2, "unit": "%"},
      {"measurement": "Activity", "setting": "HepG2 [6]", "result": 18.5, "unit": "%"},
      {"measurement": "inhibition", "setting": "SW-620", "result": "Dose-dependent effect"},
      {"measurement": "pIC50", "setting": "[7]", "result": "< 4.00"},
      {"measurement": "Activity", "setting": "HepG2 [8]", "result": 20.4, "unit": "%"},
      {"measurement": "Activity", "setting": "Hep G2 (human) [9]", "result": "inactive"},
      {"measurement": "Activity", "setting": "Hep G2 (human) [10]", "result": "inactive"},
      {"measurement": "Activity", "setting": "HepG2 [11]", "result": 5.7, "unit": "%"},
      {"measurement": "Activity", "setting": "HepG2 [12]", "result": 61.2, "unit": "%"},
      {"measurement": "Activity", "setting": "HepG2 [13]", "result": 6.7, "unit": "%"},
      {"measurement": "Activity", "setting": "HepG2 [14]", "result": 8.4, "unit": "%"},
      {"measurement": "Activity", "setting": "HepG2 [15]", "result": 58.1, "unit": "%"},
      {"measurement": "inhibition", "setting": "MCF7", "result": "Dose-dependent effect"},
      {"measurement": "pIC50", "setting": "MCF7; Homo sapiens, MCF7, 72 h", "result": 4.15},
      {"measurement": "Activity", "setting": "HepG2 [16]", "result": 19.5, "unit": "%"},
      {"measurement": "Activity", "setting": "HepG2 [17]", "result": 20.3, "unit": "%"},
      {"measurement": "inhibition", "setting": "HepG2 [18]", "result": "Dose-dependent effect"},
      {"measurement": "pIC50", "setting": "HepG2 [18]; HepG2, 72 h", "result": 5.03},
      {"measurement": "Activity", "setting": "HepG2 [19]", "result": 6.6, "unit": "%"},
      {"measurement": "Activity", "setting": "HepG2 [20]", "result": 61, "unit": "%"}
    ]}
  ]
}
